Screening results as filed in PubChem.
HSP90 inh: HSP90 inhibitors, primary screen, cell lysate, luminescence. Rabbit reticulocyte lysate, luciferase refolding luminescence, 3 h. Heat shock protein HSP 90 (rabbit reticulocyte lysate; luciferase refolding). 290,000 tested, 0.91% active. inhibition, % at 5.6 µM. AID 1789, 2009;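 active = inhibition above the screen-wide mean plus 3 SD, computed separately per campaign, cut at about 16% in these data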;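 note: 0% = DMSO wells and 100% = 60 µM geldanamycin wells; inhibitors lower the luminescence because luciferase stays unfolded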
PPC-1+TRAIL kill: compounds killing PPC-1 cancer cells with TRAIL present, primary screen, TRAIL potentiator project, ATPLite luminescence, uHTS | PPC-1 cells + TRAIL, ATPLite viability luminescence | cell killing (% activity), % at 4 µM or 5 µM | 220,000 tested, 0.41% active | AID 1443, 2008;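 active = cell killing above 50% in the first pass at 4 µM, then a duplicate retest at 5 µM averaging 50% or more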;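 note: plate controls were cells with TRAIL plus DMSO for no effect and medium-only wells lacking cells for full effect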
FLuc act counter: FLuc activators, initial screening, artefact control for FLuc-dependent activation tests, biochemical, ATPlite luminescence | ATPlite luciferase biochemical, 10 min; 0 = ATP-free wells, 1 = DMSO control | 200,000 tested, under 10 active | Luciferin 4-monooxygenase (Photinus pyralis), P08659 | activation factor at 10 µM;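 active = luciferase activation factor, scaled between plate controls, of at least 2 with compound at 10 µM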
Target sequence (P08659 whole entry, looked up): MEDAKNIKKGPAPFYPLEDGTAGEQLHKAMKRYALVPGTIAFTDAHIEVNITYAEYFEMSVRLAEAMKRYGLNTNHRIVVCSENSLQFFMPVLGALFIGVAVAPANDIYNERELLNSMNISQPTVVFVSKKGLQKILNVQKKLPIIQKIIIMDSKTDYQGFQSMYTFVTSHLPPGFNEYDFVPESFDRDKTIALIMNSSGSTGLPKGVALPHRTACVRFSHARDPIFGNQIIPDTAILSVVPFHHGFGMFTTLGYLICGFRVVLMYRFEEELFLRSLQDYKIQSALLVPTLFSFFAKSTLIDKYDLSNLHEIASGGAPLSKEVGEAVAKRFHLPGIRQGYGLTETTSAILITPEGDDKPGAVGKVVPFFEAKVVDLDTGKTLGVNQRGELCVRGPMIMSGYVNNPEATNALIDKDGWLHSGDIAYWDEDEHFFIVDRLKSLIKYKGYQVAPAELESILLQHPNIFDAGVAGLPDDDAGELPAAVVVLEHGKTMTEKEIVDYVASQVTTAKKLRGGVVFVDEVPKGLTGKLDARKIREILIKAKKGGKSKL
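Material: Luciferase/luciferin reagent mix | Doses: Test compounds dosed from 2 mM stocks in 100% DMSO | Timing: 10 min incubation after luciferase reagent addition, room temperature | Measured by: Luminescence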
FLuc inh counter: firefly luciferase enzyme inhibitors, primary screen, artefact control for luciferase-based inhibitor screens, biochemical, luminescence, ATPLite; inhibition, % at 10 µM; AID 1006, 2008; 10 min; 200,000 tested, 1.5% active;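 active = inhibition above about 50% when tested at 10 µM, limit read from the data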
TRAIL sens C8: viability loss with TRAIL in NB7+C8 cells, primary screen, TRAIL sensitizer project, cell-based, ATPlite luminescence; inhibition (viability loss, TRAIL sensitization), % at 10 µM; 360,000 tested, 1% active; AID 624354, 2012;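 active = compounds causing at least 50% loss of cell viability in the single-dose screen, relative to plate controls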
Numbers without * were called inactive; . = no result shown; ! = not confirmed by another sample. Compounds with a hit are over-represented: about 2% of the library has one in this group of screens.

SMILES	HSP90 inh	PPC-1+TRAIL kill	FLuc act counter	FLuc inh counter	TRAIL sens C8
O=C(NC(=S)Nc1ccc2c(c1)OCCO2)c1ccccc1F	-1	10	0.5	50*	23
COC(=O)c1sc(NC(=S)NC(=O)c2ccccc2C)nc1C	0	2	0.5	45	51*
Cc1cnc(NC(=O)c2nn(C)cc2[N+](=O)[O-])s1	7	33	1	1	2
Cc1ccc(NC(=O)c2ccc3nsnc3c2)c(Cl)c1	10	.	.	.	58*
COc1ccc(Br)c(Cn2c(C)c(C(=O)NCCC#N)sc2=O)c1	.	.	.	.	11
O=S(=O)(O)Sc1ccccc1	.	.	.	.	-7
CC1(C(=O)NS(=O)(=O)c2cccc(C#N)c2)CCN1C(=O)c1ccco1 (stereo not drawn)	.	.	.	.	-8
COCCC1CCCCN1C(=O)c1cc(COc2ccc(-n3cncn3)cc2)on1 (stereo not drawn)	-3	.	.	.	-9
CS(=O)(=O)c1ccc2nc(NC(=O)c3cc4ccccc4o3)sc2c1	3	19	0.5	47	31
CCc1nc2c(OCC(=O)c3ccc(F)cc3)cccn2c1N(C)C(=O)c1ccc(OC)cc1	.	.	.	.	-2
O=C(Cn1c2ccccc2c(=O)c2ccccc21)N/N=C/c1ccc(N2CCCC2)c([N+](=O)[O-])c1	2	20	1	0	23
Cc1nn(-c2ccccc2)c2c1C(c1ccncc1)C(C#N)=C(N)O2 (stereo not drawn)	2	10	1	-1	6
O=[N+]([O-])c1ccc(S(=O)Cc2ccccc2)c([N+](=O)[O-])c1 (stereo not drawn)	.	.	.	.	66*
CCCNC(=O)N[C@H]1C=C[C@H](CC(=O)OC)O[C@@H]1CO	.	.	.	.	-1
CC(C)(C)NC(=O)CSc1ncccc1-c1nc2ccccc2[nH]1	0	.	.	.	7
O=C(CNCc1ccc(F)cc1)Nc1ccccc1[N+](=O)[O-]	0	8	1.1	-8	-4
COc1ccc(Cc2nnc(N/N=C/c3ccc(O)cc3)[nH]c2=O)cc1OC	-2	28	0.9	9	61*
CSCCC(C(=O)Nc1c(C)cccc1C)N1CCC(Cc2ccccc2)CC1 (stereo not drawn)	.	.	.	.	3
Cc1ccc(C)c(C(O)c2ncc(-c3ccc(F)cc3)[nH]2)c1 (stereo not drawn)	.	.	.	.	11
CC(NC(=O)COC(=O)c1cccc(S(=O)(=O)N2CCCC2)c1)c1ccccc1 (stereo not drawn)	.	.	.	.	0
Cc1ccccc1Nc1cc2ccccc2c(=O)[nH]1	7	21	1	-1	88*
O=C(C1=C[C@@H](c2coc3ccccc3c2=O)C[C@@H](OCCCCO)O1)N1CCN(Cc2ccc3c(c2)OCO3)CC1	17*	10	1	2	2
COc1ccc(C[C@H]2CN3C(=NC[C@@H]3Cc3ccccc3)N2CCNC(=O)c2ccc(C)c(Br)c2)cc1	17*	11	1	-3	38
O=c1/c(=C/c2ccc(O)c([N+](=O)[O-])c2)sc2nc3ccccc3n12	-2	-2	0.8	21	35
CCNC(=O)CN(c1ccc(Cl)cc1)S(=O)(=O)c1ccccc1	8	-2	1	-4	-5
SMILES	HSP90 inh	PPC-1+TRAIL kill	FLuc act counter	FLuc inh counter	TRAIL sens C8
CN(C)/C=C/C(=O)c1ccc(-n2cccc2)cc1	8	27	0.2	85*	32
COC(=O)C[C@H]1C[C@@H]2c3cc(NC(=O)NC4CCCC4)ccc3O[C@@H]2[C@@H](CO)O1	.	.	.	.	-11
CC(C)CC(=O)/C(=C\c1ccc(Cl)cc1Cl)n1cncn1	0	9	1	-2	64*
CCCCNC(=O)c1ccc(Cn2c(=S)[nH]c3c([nH]c4ccc(OC)cc43)c2=O)cc1	-1	17	1.1	-6	70*
C=CCN=c1scc(-c2ccc(F)cc2)n1/N=C/c1ccccn1	4	17	1	-1	44
COc1ccc(OC)c(CCNC(=O)CCCc2nnc3n(C)c(=O)c4sccc4n23)c1	2	.	.	.	3
CCc1nnc(NC(=O)c2nc(S(=O)(=O)Cc3ccccc3)ncc2Cl)s1	1	.	.	.	94*
OC1c2c(F)cccc2N=C2CCCCCN21 (stereo not drawn)	.	.	.	.	-5
COC(=O)C(C)N1C(=O)S/C(=C\c2cc(C)n(-c3ccccn3)c2C)C1=O (stereo not drawn)	13	31	0.4	56*	60*
O=C(Nc1ccc(Cl)c(Cl)c1)c1ccc(Cl)c(Cl)c1	-1	2	.	.	-1
COc1ccc(Br)c(C(=O)Nc2nc3ccccc3[nH]2)c1	1	.	.	.	-5
CCn1c(-c2cc(-c3ccc(C)c(C)c3)nc3ccccc23)n[nH]c1=S	1	1	0.5	53*	.
Cc1ccnc(NC(=O)c2ccccc2[N+](=O)[O-])c1	2	7	0.8	17	-1
COc1cc(OC)cc(-c2cc3cc4c(cc3cn2)OCO4)c1	.	.	.	.	72*
O=C(Nc1ccc2c(c1)CCC2)c1cc2ccccc2o1	4	-6	0.5	54*	29
COC(=O)Cc1c(C)c2ccc(OCC(=O)NC3CCS(=O)(=O)C3)cc2oc1=O (stereo not drawn)	-7	.	.	.	3
Cc1[nH]c2ccccc2c1/C=N/NC(=O)c1ccccc1	-3	.	.	.	15
Cc1cc(-c2cn3ccccc3n2)c(C)n1-c1ccccc1	2	4	0.1	94*	64*
CC(=O)N1CCCC(C)(C(=O)Nc2cccc(OC(C)C)c2)C1 (stereo not drawn)	.	.	.	.	8
CCc1nc(N2CCN(C(=O)CCl)CC2)c2c3c(sc2n1)CC(C)CC3 (stereo not drawn)	3	.	.	.	87*
COc1ccc(NC2=Nc3ccccc3N3C2=Nc2c(c(C)nn2-c2ccc(C)cc2)C3c2cccnc2)cc1 (stereo not drawn)	-4	11	1	-1	-7
COC(=O)CC1=NN(c2nc3ccccc3s2)C(=O)/C1=C/N(C)C	7	18	0.3	72*	3
CN(/N=C/c1cccnc1)c1cnc2ccccc2n1	3	10	0.5	51*	31
S=C1NCCNC(=S)NCCOCCOCCOCCN1	-7	8	1.1	-8	6
COc1ccc(-c2noc(-c3ccc4c(c3)OCO4)n2)cc1	-3	29	0.5	48	45*
SMILES	HSP90 inh	PPC-1+TRAIL kill	FLuc act counter	FLuc inh counter	TRAIL sens C8
COc1cccc2c1C(=O)c1c(O)c3c(c(O)c1C2=O)CC(O)(C(C)=O)CC3OC1CC(N(C)C)C(O)C(C)O1 (stereo not drawn)	.	.	.	.	42
COCc1cc(=O)[nH]c2c1c(-c1ccccc1)nn2C	2	12	.	.	0
C/C(=N\OC(=O)c1ccc(F)cc1)c1nccs1	3	-5	0.1	87*	-10
COc1cccc(/C=N/NC(=O)N/N=C/c2cccc(OC)c2O)c1O	-5	.	.	.	18
CCCCCCN1C[C@@H](O)[C@H](n2cc(COC(=O)c3ccccc3)nn2)C[C@@H]1c1ccc(OC)cc1	.	.	.	.	7
O=S(=O)(c1cnc(Cl)c(Cl)c1)N1CCc2ccccc21	15	80*	.	.	12
C(=N\Nc1nc2ccccc2[nH]1)/c1ccncc1	13	33	0.7	27	9
CC(C)COc1ccc(-c2nnc(-c3ccco3)o2)cc1	8	16	0.4	60*	30
